Measurements as given in ChEMBL document CHEMBL1154198, “Chemical genetics of Plasmodium falciparum” (Nature, 2010).

What was measured:
[1] = system: Toxoplasma gondii; assay: ST_JUDE: Growth inhibition of to Toxoplasma gondii, in human U-2OS cells, as measured by luciferase.; assay type: functional, organism-based; settings: RH, U2OS
How it was run: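 T. gondii parasites engineered to express luciferase; drug sensitivity read by luminescence.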

[2] = system: Leishmania major; assay: ST_JUDE: Cytotoxicity using Alamar Blue to measure viability of Leishmania major; assay type: functional, organism-based
How it was run: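 L. major promastigotes; drug susceptibility read with Alamar Blue.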

[3] = system: Plasmodium falciparum; assay: ST_JUDE: Cytotoxicity against Plasmodium falciparum 3D7; assay type: functional, organism-based
How it was run: (§1)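 Asexual P. falciparum grown in human erythrocytes, exposed to compounds for 72 h, and growth read as the DNA quantity in treated versus control cultures. Dose-response run at 12 concentrations from 10 μM to 5 nM.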

[4] = ST_JUDE: Cytotoxicity using luciferase to measure ATP as an indicator of the viability of human epithelial hepatocellular carcinoma cells (HepG2); assay type: toxicity, cell-based
[5] = system: Plasmodium falciparum; assay: ST_JUDE: Cytotoxicity against Plasmodium falciparum K1; assay type: functional, organism-based; how it was run: as §1
[6] = system: Plasmodium falciparum; assay: ST_JUDE: Cytotoxicity against Plasmodium falciparum W2; assay type: functional, organism-based
[7] = system: Plasmodium falciparum; assay: ST_JUDE: Cytotoxicity against Plasmodium falciparum SB-A6; assay type: functional, organism-based
[8] = system: Plasmodium falciparum; assay: ST_JUDE: Cytotoxicity against Plasmodium falciparum V1/S; assay type: functional, organism-based
[9] = system: Trypanosoma brucei; assay: ST_JUDE: Cytotoxicity using luciferase to measure ATP as an indicator of the viability of Trypanosoma brucei; assay type: functional, organism-based
[10] = system: Plasmodium falciparum; assay: ST_JUDE: Cytotoxicity against Plasmodium falciparum D10 transfected with yeast DHOD; assay type: functional, organism-based
[11] = system: Plasmodium falciparum; assay: ST_JUDE: Cytotoxicity against Plasmodium falciparum Dd2; assay type: functional, organism-based
[12] = ST_JUDE: Cytotoxicity using luciferase to measure ATP as an indicator of the viability of human foreskin fibroblast cells (BJ); assay type: toxicity, cell-based
[13] = system: Plasmodium falciparum; assay: ST_JUDE: Plasmodium falciparum K1 EC50 (uM) as measured by SYBR green dye; assay type: functional, organism-based
[14] = ST_JUDE: Cytotoxicity using luciferase to measure ATP as an indicator of the viability of human Burkitt''s lymphoma lymphoblast cells (Raji); assay type: toxicity, cell-based
[15] = system: Plasmodium falciparum; assay: ST_JUDE: Plasmodium falciparum 3D7 EC50 (uM) as measured by SYBR green dye; assay type: functional, organism-based
[16] = ST_JUDE: Cytotoxicity using luciferase to measure ATP as an indicator of the viability of human epithelial embryonic kidney cells (HEK293); assay type: toxicity, cell-based

Row | SMILES | EC50 [1] [µM] | EC50 [2] [µM] | EC50 [3] [µM] | EC50 [4] [µM] | EC50 [5] [µM] | EC50 [6] [µM] | EC50 [7] [µM] | EC50 [8] [µM] | EC50 [9] [µM] | EC50 [10] [µM] | EC50 [11] [µM] | EC50 [12] [µM] | EC50 [13] [µM] | EC50 [14] [µM] | EC50 [15] [µM] | EC50 [16] [µM]
1 | COc1ccc(O)c(CN2CCN(c3cc(C)ccc3C)CC2)c1 | > 19.4 | > 15.2 | 2.2 | > 35.5 | 0.992 | 0.566 | 1.29 | 0.659 | > 34 | 1.23 | 0.741 | > 35.5 | 0.488 | > 35.5 | 1.37 | > 35.5
2 | CCCCOc1ccc(N(C(C)=O)C2=C(N3CCCCC3)C(=O)c3ccccc3C2=O)cc1 | > 15.6 | > 12.2 | 0.167 | 13.7 | 0.147 | 0.483 | 0.104 | 0.12 | 4.91 | 0.062 | 0.382 | > 28.5 | 0.489 | 6.97 | 0.722 | > 28.5
3 | CCOc1ccc(NC(=O)C2c3ccccc3C(=O)N(CC(C)C)C2c2cccs2)cc1 (centres undefined) | > 23.5 | > 18.3 | 0.258 | > 42.8 | 0.294 | 0.134 | 0.353 | 0.503 | 6.89 | 0.368 | 0.362 | > 42.8 | 0.147 | > 42.8 | 0.133 | > 42.8
4 | CCCCn1c(=N)n(CC(O)c2ccc(Br)cc2)c2ccccc21 (centres undefined) | > 23.8 | > 18.6 | 2 | 18.9 | 1.36 | 0.638 | 2.62 | 1.11 | 6.22 | 5.62 | 0.869 | > 43.4 | 0.39 | 32.9 | 1.04 | > 43.4
5 | COc1ccc2c(c1)N(C)/C(=C/c1cccc[n+]1C)S2 | > 8.63 | 0.0088 | 0.441 | > 15.7 | 0.386 | > 4.04 | 1.26 | 1.5 | 0.643 | 2.46 | 0.472 | > 15.7 | 0.152 | 6.52 | 0.186 | > 15.7
6 | Cc1cc(Nc2ccc(Br)c(C)c2)n2nc(C)nc2n1 | > 20.7 | > 16.2 | 0.214 | > 37.8 | 0.298 | 0.12 | > 9.71 | 0.296 | > 36.2 | > 9.71 | 0.205 | > 37.8 | 0.161 | > 37.8 | 0.167 | > 37.8
7 | CCCO/C(O)=C1\C(C)=NC2=C(C(=O)CC(c3ccc(OC)cc3)C2)C1c1ccccc1F (centres undefined) | > 24.4 | > 19.1 | 0.495 | > 44.6 | 0.281 | 0.0839 | 0.243 | 0.375 | 9.66 | 0.419 | 0.637 | > 44.6 | 0.439 | > 44.6 | 0.549 | > 44.6
8 | CO/C(O)=C1\C(C)=NC2=C(C(=O)CC(c3ccc(OC)c(OC)c3)C2)C1c1ccc(F)cc1 (centres undefined) | > 25.3 | > 19.8 | 0.236 | > 46.3 | 0.272 | 0.208 | 0.178 | 0.409 | 25.2 | 0.182 | 0.456 | > 46.3 | 0.108 | > 46.3 | 0.122 | > 46.3
9 | CCOc1ccccc1N1CCN(Cc2cc(Br)cc(OC)c2O)CC1 | > 20.1 | > 15.7 | 1.51 | > 36.8 | 0.478 | 2.93 | 1.14 | 0.643 | > 35.3 | 2.42 | 1.17 | > 36.8 | 1.11 | > 36.8 | 1.21 | > 36.8
